Assay results reported in article PMC9262120 (Chembiochem : a European journal of chemical biology, 2022).

Experiments:
TMV [1] = test: TMV–TBPT25-FITC ELISA; assay type: binding, Tobacco mosaic virus; conditions: varying TMV coated on plates; Figure S5
TMGMV = test: Cross-reactivity ELISA, TMGMV; assay type: binding, tobacco mild green mosaic virus; conditions: conclusion
Method in brief: (§1)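 Wells coated with 10 µg virus or VLP in 0.1 M bicarbonate, pH 8.6, overnight at 4 °C, then blocked with 5% BSA for 1 h at RT. 10^9 pfu phage in 5% BSA were added for 1 h, followed by 0.5% TBST washes. Detection used HRP anti-M13 (1:500, 1 h) and TMB for 10 min in the dark, read at 370 nm. Controls were empty M13KE phage and BSA-coated wells.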

TMV [2] = test: ELISA with biotinylated peptide on streptavidin plates; assay type: binding, Tobacco mosaic virus; conditions: CPMV-specific vs TMV-specific biotinylated peptide, Figure S3
Method in brief: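 0.1 µg biotinylated peptide was bound to streptavidin-coated plates for 1 h at RT; control wells received 5% BSA without peptide. Plates were blocked with 5% BSA, then 10 µg TMV was added for 1 h. Detection used rabbit anti-TMV polyclonal (1:1000, 1 h), then HRP goat anti-rabbit (1:10,000, 1 h), then TMB for 5–10 min. Reactions were stopped with 2 M H₂SO₄ and read at 450 nm.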

CPMV = test: Cross-reactivity ELISA, CPMV; assay type: binding, cowpea mosaic virus; conditions: conclusion
Method in brief: as §1

BSA = test: Off-target binding to blocking agent BSA; design: species or system bovine
[3] = target: T1, tobacco mild green mosaic virus particles (tobacco mild green mosaic virus, UniProt P03579 1-159); test: ELISA
T1 sequence: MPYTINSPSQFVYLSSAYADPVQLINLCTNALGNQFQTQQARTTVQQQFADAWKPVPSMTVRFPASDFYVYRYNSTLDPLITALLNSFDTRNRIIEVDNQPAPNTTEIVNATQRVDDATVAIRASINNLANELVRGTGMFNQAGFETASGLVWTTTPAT

H2N-GHRCRGGVCYKKKGGGSK/FITC/-CO2H [TBPT25-FITC]
concentration dependence of binding (TMV [1]): the more TMV coated onto the plates, the higher signal

H-GHRCRGGVCYKK-OH (cysteine pairing not given here) [TBPT25]
off-target binding to TMGMV (TMGMV): Some off-target binding
TMV binding, random peptide comparison (TMV [2]): TMV binding to the TMV-specific TBPT25 was confirmed
off-target binding to CPMV (CPMV): Some off-target binding
off-target binding to BSA (BSA): Some off-target binding

B1: monoclonal phage T25 (M13 phage displaying [residues removed]) (designed binder)
peptide: GHRCRGGVCYKK
fold less binding than to TMV [3]: 1.2 fold
